Measurements from ChEMBL document CHEMBL1150393, “Evaluation of radiolabeled (hetero)aromatic analogues of N-(2-diethylaminoethyl)-4-iodobenzamide for imaging and targeted radionuclide therapy of melanoma” (J Med Chem, 2008).

Tests used:
[1] = Partition coefficient, log P in phosphate buffer solution at pH 7.4; assay type: physicochemical
Procedure, shortened: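 Shake-flask partition: 50 µM [¹²⁵I]-labelled compound in phosphate buffer pH 7.4 was mixed with 2 mL n-octanol. Each phase was γ-counted, P was taken as the octanol/buffer activity ratio, and log P was reported.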

[2] = Drug excretion in mouse B16-F0 cells bearing C57BL/6 mouse urine at 0.74 to 0.92 MBq, iv after 72 hrs; assay type: ADME, organism-based; conditions: in vivo
Procedure, shortened: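 Urine was collected from two B16-F0 tumour-bearing C57BL6 mice for up to 72 h after iv tail-vein injection of the [¹²⁵I]-labelled compound (0.1 µmol). Samples were counted to give cumulative urinary excretion as %ID.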

[3] = Biodistribution in tumor of C57BL/6 mouse bearing mouse B16-F0 cells at 0.74 to 0.92 MBq, iv after 3 hrs; assay type: ADME, organism-based, Neoplasm; conditions: in vivo
Procedure, shortened: (§1)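 [¹²⁵I]-labelled compound given iv by tail vein (0.1 µmol per mouse) to male C57BL6 mice bearing s.c. B16-F0 flank tumours (5 × 10⁵ cells in PBS). Two mice per time point were killed by CO₂, frozen in liquid nitrogen and cut into 40 µm cryosections, eight slices per mouse. Slice radioactivity was read on a multiwire proportional counter, converted to kBq/g and reported as %ID/g.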

[4] = Biodistribution in tumor of C57BL/6 mouse bearing mouse B16-F0 cells at 0.74 to 0.92 MBq, iv after 6 hrs; assay type: ADME, organism-based, Neoplasm; conditions: in vivo; procedure, shortened: as §1
[5] = Biodistribution in tumor of C57BL/6 mouse bearing mouse B16-F0 cells at 0.74 to 0.92 MBq, iv after 24 hrs; assay type: ADME, organism-based, Neoplasm; conditions: in vivo; procedure, shortened: as §1
[6] = Biodistribution in tumor of C57BL/6 mouse bearing mouse B16-F0 cells at 0.74 to 0.92 MBq, iv after 72 hrs; assay type: ADME, organism-based, Neoplasm; conditions: in vivo; procedure, shortened: as §1
[7] = Ratio of drug level in tumor to liver of C57BL/6 mouse bearing mouse B16-F0 cells at 0.74 to 0.92 MBq, iv after 3 hrs; assay type: ADME, organism-based; conditions: in vivo
Procedure, shortened: (§2)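 Tumour and organ radioactive concentrations came from whole-body cryosection counting (40 µm slices, eight per mouse, two mice per time) after tail-vein injection of the [¹²⁵I]-labelled compound (0.1 µmol) into male C57BL6 mice bearing s.c. B16-F0 melanoma. Each value is the ratio of the tumour concentration to the organ concentration.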

[8] = Ratio of drug level in tumor to lung of C57BL/6 mouse bearing mouse B16-F0 cells at 0.74 to 0.92 MBq, iv after 1 hr; assay type: ADME, organism-based; conditions: in vivo; procedure, shortened: as §2
[9] = Ratio of drug level in tumor to lung of C57BL/6 mouse bearing mouse B16-F0 cells at 0.74 to 0.92 MBq, iv after 6 hrs; assay type: ADME, organism-based; conditions: in vivo; procedure, shortened: as §2
[10] = Ratio of drug level in tumor to brain of C57BL/6 mouse bearing mouse B16-F0 cells at 0.74 to 0.92 MBq, iv after 1 hr; assay type: ADME, organism-based; conditions: in vivo; procedure, shortened: as §2
[11] = Biodistribution in Stomach content of C57BL/6 mouse bearing mouse B16-F0 cells at 0.74 to 0.92 MBq, iv after 1 hr; assay type: ADME, organism-based; conditions: in vivo
Procedure, shortened: (§3)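 Male C57BL6 mice with s.c. left-flank B16-F0 melanoma (5 × 10⁵ cells in PBS). Two mice per time point frozen in liquid nitrogen after CO₂ sacrifice. Eight 40 µm whole-body cryosections per mouse read by multiwire proportional counter. cpm/mm² converted to kBq/g and expressed as %ID/g.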

[12] = Biodistribution in Stomach content of C57BL/6 mouse bearing mouse B16-F0 cells at 0.74 to 0.92 MBq, iv after 6 hrs; assay type: ADME, organism-based; conditions: in vivo; procedure, shortened: as §3
[13] = Biodistribution in Stomach content of C57BL/6 mouse bearing mouse B16-F0 cells at 0.74 to 0.92 MBq, iv after 24 hrs; assay type: ADME, organism-based; conditions: in vivo; procedure, shortened: as §3
[14] = tested on: Muscle tissue; experiment: Biodistribution in muscle of C57BL/6 mouse bearing mouse B16-F0 cells at 0.74 to 0.92 MBq, iv after 1 hr; assay type: ADME, organism-based; conditions: in vivo; procedure, shortened: as §3
[15] = tested on: Muscle tissue; experiment: Biodistribution in muscle of C57BL/6 mouse bearing mouse B16-F0 cells at 0.74 to 0.92 MBq, iv after 3 hrs; assay type: ADME, organism-based; conditions: in vivo; procedure, shortened: as §3
[16] = tested on: Muscle tissue; experiment: Biodistribution in muscle of C57BL/6 mouse bearing mouse B16-F0 cells at 0.74 to 0.92 MBq, iv after 6 hrs; assay type: ADME, organism-based; conditions: in vivo; procedure, shortened: as §3
[17] = tested on: Pancreas; experiment: Biodistribution in pancreas of C57BL/6 mouse bearing mouse B16-F0 cells at 0.74 to 0.92 MBq, iv after 1 hr; assay type: ADME, organism-based; conditions: in vivo; procedure, shortened: as §3
[18] = tested on: Spleen; experiment: Biodistribution in spleen of C57BL/6 mouse bearing mouse B16-F0 cells at 0.74 to 0.92 MBq, iv after 3 hrs; assay type: ADME, organism-based; conditions: in vivo; procedure, shortened: as §1
[19] = tested on: Spleen; experiment: Biodistribution in spleen of C57BL/6 mouse bearing mouse B16-F0 cells at 0.74 to 0.92 MBq, iv after 6 hrs; assay type: ADME, organism-based; conditions: in vivo; procedure, shortened: as §1
[20] = tested on: Kidney; experiment: Biodistribution in kidney of C57BL/6 mouse bearing mouse B16-F0 cells at 0.74 to 0.92 MBq, iv after 1 hr; assay type: ADME, organism-based; conditions: in vivo; procedure, shortened: as §3
[21] = tested on: Kidney; experiment: Biodistribution in kidney of C57BL/6 mouse bearing mouse B16-F0 cells at 0.74 to 0.92 MBq, iv after 3 hrs; assay type: ADME, organism-based; conditions: in vivo; procedure, shortened: as §3
[22] = tested on: Kidney; experiment: Biodistribution in kidney of C57BL/6 mouse bearing mouse B16-F0 cells at 0.74 to 0.92 MBq, iv after 6 hrs; assay type: ADME, organism-based; conditions: in vivo; procedure, shortened: as §3
[23] = tested on: Blood; experiment: Biodistribution in blood of C57BL/6 mouse bearing mouse B16-F0 cells at 0.74 to 0.92 MBq, iv after 1 hr; assay type: ADME, organism-based; conditions: in vivo; procedure, shortened: as §3
[24] = tested on: Blood; experiment: Biodistribution in blood of C57BL/6 mouse bearing mouse B16-F0 cells at 0.74 to 0.92 MBq, iv after 3 hrs; assay type: ADME, organism-based; conditions: in vivo; procedure, shortened: as §3
[25] = tested on: Blood; experiment: Biodistribution in blood of C57BL/6 mouse bearing mouse B16-F0 cells at 0.74 to 0.92 MBq, iv after 6 hrs; assay type: ADME, organism-based; conditions: in vivo; procedure, shortened: as §3
[26] = Biodistribution in uvea of C57BL/6 mouse bearing mouse B16-F0 cells at 0.74 to 0.92 MBq, iv after 1 hr; assay type: ADME, organism-based, Uveal tract; conditions: in vivo; procedure, shortened: as §1
[27] = Biodistribution in uvea of C57BL/6 mouse bearing mouse B16-F0 cells at 0.74 to 0.92 MBq, iv after 3 hrs; assay type: ADME, organism-based, Uveal tract; conditions: in vivo; procedure, shortened: as §1
[28] = Biodistribution in uvea of C57BL/6 mouse bearing mouse B16-F0 cells at 0.74 to 0.92 MBq, iv after 6 hrs; assay type: ADME, organism-based, Uveal tract; conditions: in vivo; procedure, shortened: as §1
[29] = Biodistribution in uvea of C57BL/6 mouse bearing mouse B16-F0 cells at 0.74 to 0.92 MBq, iv after 24 hrs; assay type: ADME, organism-based, Uveal tract; conditions: in vivo; procedure, shortened: as §1
[30] = Biodistribution in uvea of C57BL/6 mouse bearing mouse B16-F0 cells at 0.74 to 0.92 MBq, iv after 72 hrs; assay type: ADME, organism-based, Uveal tract; conditions: in vivo; procedure, shortened: as §1
[31] = tested on: Thyroid gland; experiment: Biodistribution in thyroid of C57BL/6 mouse bearing mouse B16-F0 cells at 0.74 to 0.92 MBq, iv after 3 hrs; assay type: ADME, organism-based; conditions: in vivo; procedure, shortened: as §1
[32] = tested on: Thyroid gland; experiment: Biodistribution in thyroid of C57BL/6 mouse bearing mouse B16-F0 cells at 0.74 to 0.92 MBq, iv after 6 hrs; assay type: ADME, organism-based; conditions: in vivo; procedure, shortened: as §1
[33] = tested on: Thyroid gland; experiment: Biodistribution in thyroid of C57BL/6 mouse bearing mouse B16-F0 cells at 0.74 to 0.92 MBq, iv after 24 hrs; assay type: ADME, organism-based; conditions: in vivo; procedure, shortened: as §1

SMILES	logD [1]	Activity [2]	Drug uptake [3]	Drug uptake [4]	Drug uptake [5]	Drug uptake [6]	Ratio [7]	Ratio [8]	Ratio [9]	Ratio [10]	Drug uptake [11]	Drug uptake [12]	Drug uptake [13]	Drug uptake [14]	Drug uptake [16]	Drug uptake [17]	Drug uptake [18]	Drug uptake [20]	Drug uptake [21]	Drug uptake [22]	other results
CCN(CC)CCNC(=O)c1ccc2cc([125I])ccc2c1.Cl	1.33	43.7%	11.4 % ID/g	9 % ID/g	7 % ID/g	1.5 % ID/g	2.4	1.1	4.22	2.97	27.82 % ID/g	10.79 % ID/g	3.1 % ID/g	1.92 % ID/g	0.38 % ID/g	10.18 % ID/g	2.59 % ID/g	13.3 % ID/g	5.65 % ID/g	3.07 % ID/g	Drug uptake [15]: 0.83 % ID/g; Drug uptake [19]: 8.05 % ID/g; Drug uptake [23]: 2.97 % ID/g; Drug uptake [24]: 1.77 % ID/g; Drug uptake [25]: 1.74 % ID/g; Drug uptake [26]: 13.21 % ID/g; Drug uptake [27]: 13.9 % ID/g; Drug uptake [28]: 12.76 % ID/g; Drug uptake [29]: 12.28 % ID/g; Drug uptake [30]: 7.84 % ID/g
CCN(CC)CCNC(=O)c1ccc2cncc([125I])c2n1.Cl.Cl	0.51	68.9%	13.9 % ID/g	11.4 % ID/g	8.4 % ID/g	3.3 % ID/g	6.1	9.86	9.03	27.14	17.58 % ID/g	9.17 % ID/g	0.62 % ID/g	0.86 % ID/g	0.24 % ID/g	1.78 % ID/g	0.93 % ID/g	4.01 % ID/g	1.51 % ID/g	1.2 % ID/g	Drug uptake [15]: 0.43 % ID/g; Drug uptake [23]: 2.21 % ID/g; Drug uptake [24]: 1.88 % ID/g; Drug uptake [25]: 1.36 % ID/g; Drug uptake [31]: 41.44 % ID/g; Drug uptake [32]: 56.95 % ID/g; Drug uptake [33]: 115.66 % ID/g; Drug uptake [26]: 24.11 % ID/g; Drug uptake [27]: 20.3 % ID/g; Drug uptake [28]: 13.15 % ID/g; Drug uptake [29]: 10 % ID/g; Drug uptake [30]: 13.06 % ID/g
CCN(CC)CCNC(=O)c1ccc([125I])nc1.Cl.Cl	-0.29	67.3%	9.3 % ID/g	7 % ID/g	2.7 % ID/g	0.9 % ID/g	3.08	2.04	2.17	24.2	34.8 % ID/g	50.21 % ID/g	1.46 % ID/g	1.48 % ID/g	0.53 % ID/g	3.94 % ID/g	2.68 % ID/g	6.08 % ID/g	3.26 % ID/g	3.5 % ID/g	Drug uptake [19]: 2.35 % ID/g; Drug uptake [23]: 6.67 % ID/g; Drug uptake [24]: 4.22 % ID/g; Drug uptake [25]: 3.71 % ID/g; Drug uptake [31]: 59.09 % ID/g; Drug uptake [32]: 7.92 % ID/g; Drug uptake [33]: 111.3 % ID/g; Drug uptake [26]: 16.66 % ID/g; Drug uptake [27]: 12.69 % ID/g; Drug uptake [28]: 11.5 % ID/g; Drug uptake [29]: 6.07 % ID/g; Drug uptake [30]: 2.54 % ID/g
